Source: PubChem BioAssay (several laboratories)
NPY Y2 blocker = antagonists of human neuropeptide Y receptor Y2. inhibition, % at 2.7 µM. AID 793. actives 0.99% (n = 140,000). NPY-Y2 expressing cells, antagonist mode. P49146; in the data active = inhibition above about 17%;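 also: 0% = vehicle with agonist challenge and 100% = reference antagonist with challenge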
NPY-Y2 PAM-ag = potentiates or activates human NPY-Y2 receptor | AID 1359 | activation, % at 3.6 µM | cells expressing NPY-Y2, potentiator/agonist read-out | P49146 | actives 0.45% (n = 220,000); in the data active = activation above about 27%;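 also: cells stimulated with NPY near EC25 plus isoproterenol at EC100; 0% = vehicle plus submaximal agonist and 100% = vehicle plus saturating agonist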
MDM2 E3 inh = inhibitors of human Mdm2 E3 ubiquitin ligase. actives 0.11% (n = 210,000). Q00987. AID 1230. cell-based MDM2 ubiquitination luciferase reporter, 2 h; 0 = plate control, 100 = twice control, blank-subtracted. signal enhancement, % at 5 µM;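 active = signal enhancement of 30% or more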;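 also: luminescence tracks abundance of the self-degrading MDM2-luciferase fusion protein; higher signal means inhibition of MDM2 E3 ligase activity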
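Assay system: stable mammalian line carrying autodegrading MDM2–luciferase fusion reporter; Input: 2000 cells in each well; Compound dosing: single-point 5 µM; Schedule: 2 h compound exposure at 37 °C; Signal: SteadyLite luciferase luminescence after 15 min room-temperature reagent incubation; Evaluation: % luminescence enhancement versus blank-corrected plate control mean; Benchmarks: plate controls and plate blanks.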
NPY Y1 blocker = blocks the human neuropeptide Y Y1 receptor; actives 1% (n = 200,000); inhibition, % at 3.6 µM; P25929; HEK293-CNG Y1 cells, membrane potential fluorescence; NPY at EC95, then isoproterenol;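 active = inhibition above the campaign mean inhibition of all tested compounds plus 3 SD, cut at about 20% in these data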;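 also: 0% = DMSO wells given NPY plus isoproterenol and 100% = isoproterenol alone without NPY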
Target sequence (P25929 whole entry, looked up): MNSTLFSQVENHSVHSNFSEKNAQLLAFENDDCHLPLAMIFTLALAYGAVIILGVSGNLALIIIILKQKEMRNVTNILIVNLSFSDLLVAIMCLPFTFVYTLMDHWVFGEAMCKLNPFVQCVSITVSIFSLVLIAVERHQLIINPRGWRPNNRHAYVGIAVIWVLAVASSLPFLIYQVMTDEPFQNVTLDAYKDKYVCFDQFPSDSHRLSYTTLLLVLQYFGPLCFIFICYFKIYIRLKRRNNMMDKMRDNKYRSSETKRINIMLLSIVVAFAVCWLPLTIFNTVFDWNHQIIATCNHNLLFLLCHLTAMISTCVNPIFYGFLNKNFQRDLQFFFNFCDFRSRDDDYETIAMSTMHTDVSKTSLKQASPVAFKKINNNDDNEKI
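Material: HEK293 cells co-expressing NPY Y1 receptor and cyclic-nucleotide gated channel. Timing: compound incubation 1 h at room temperature, readout 45 min post-stimulation. Signal: fluorescence, membrane potential probe.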
Measles CPE = protection of cells from measles virus; AID 841; Measles virus-infected cells, CPE protection, absorbance; protection (pct of control), % at 4 µM; actives 1.5% (n = 140,000); in the data active = protection mostly above about 24%, no sharp cut-off; inactive = mostly below about 26%
NPY1 pot ag = potentiators or agonists of human neuropeptide Y receptor Y1 | P25929 | NPY-Y1 expressing cells, potentiator/agonist activation | activation, % at 3.6 µM | actives 0.37% (n = 220,000); in the data active = activation above about 33%, passing the limit was not always enough;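 also: cells stimulated with NPY at EC10 then isoproterenol at EC100; 0% = low agonist plus stimulus and 100% = saturating agonist plus stimulus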
An asterisk follows results filed as active; · = no result given. Compounds with a hit are over-represented: about 2.8% of the library has one in this group of screens.

SMILES | NPY Y2 blocker | NPY-Y2 PAM-ag | MDM2 E3 inh | NPY Y1 blocker | Measles CPE | NPY1 pot ag
N#Cc1ccc(C(=O)NCC(c2ccco2)N2CCCCC2)cc1 (stereo unspecified) | 2 | -18 | 0 | 1 | 46* | -8
c1ccc(-c2ccccc2OCCCN2CCCCC2)cc1 | 18* | -6 | 7 | 28* | 10 | 13
C[C@@H](C(=O)Nc1ccc2ccccc2c1)[C@H]1C[C@]1(C)[C@H](NC(=O)OCc1ccccc1)c1ccccc1 | 3 | -12 | · | 4 | 38* | -18
NC(=O)C1CCCN(C(=S)Nc2cccc3ccccc23)C1 (stereo unspecified) | 6 | 8 | -5 | -5 | 27 | 5
CNc1nc(Sc2ccc(C)cc2)cc(C(F)(F)F)n1 | 2 | -15 | -25 | 10 | 9 | -10
COc1ccc(OC)c(Nc2nc(C3CC3)nc3c2nnn3Cc2ccccc2)c1 | 1 | 9 | 5 | -1 | 66* | 1
Cn1/c(=N/NC(=O)c2ccccc2F)sc2ccccc21 | · | -7 | 1 | -2 | · | 0
CC(C)(C)OC(=O)COc1cc(OCC(=O)OC(C)(C)C)c2c(=O)cc(-c3ccccc3)oc2c1 | 33* | -30 | 3 | 46* | 5 | -31
O=C(COc1ccc(/C=N/NS(=O)(=O)c2ccccc2)cc1)Nc1cccc(Cl)c1 | 18* | 8 | -5 | 43* | 9 | 25
COC(=O)c1ccccc1NC(=O)CSCC(=O)Nc1ccc(F)cc1 | 3 | -5 | -4 | 0 | 3 | -2
O=c1[nH]c2ccc(Cl)cc2c(O)c1-c1ccccc1 | 18* | 1 | -17 | 3 | 29 | 13
COc1ccc(Cl)cc1N(CC(=O)Nc1ccccc1C(=O)NCc1ccco1)S(C)(=O)=O | 6 | -7 | -7 | -2 | 46* | -30
Cc1c(C(=O)O)oc2c1/C(=N\O)CC(C)(C)C2 | 3 | -8 | -3 | -8 | 44* | 0
COc1ccc(/C=N/NC(=O)c2ccncc2)cc1Cn1nc([N+](=O)[O-])c(Br)c1C | · | 14 | -14 | -3 | · | 7
CCOC(=O)c1c(NC(=O)CSc2nc3cc(Cl)ccc3s2)sc(C(C)=O)c1C | 0 | 1 | 1 | 1 | 18 | 11
CCOC(=O)Cc1nn2c(=O)cc(C)nc2s1 | 1 | 0 | -15 | 4 | 46* | -7
CCOc1cccc(C(=O)Nc2ccc3oc(Cc4ccc(Cl)cc4)nc3c2)c1 | 2 | -26 | -20 | -7 | 33* | 22
FC(F)(F)c1cc(C(F)(F)F)c2ccc(Oc3ccccc3)nc2n1 | 2 | -3 | -6 | 3 | 43* | 10
N#Cc1cnc(SCC(=O)NNC(=O)COc2cccc3ccccc23)nc1N | 3 | -5 | 3 | -5 | 17 | 16
CCC1Oc2ccc(C)cc2N(CC(=O)NCC2COc3ccccc3O2)C1=O (stereo unspecified) | 6 | 3 | -5 | 4 | 11 | -8
CC(C)NC(=O)NC(=O)COC(=O)c1cccc(S(=O)(=O)N2CCCCC2)c1 | 1 | 2 | -8 | -2 | 6 | -14
Clc1cccc(Nc2nc(-c3cccnc3)cs2)c1 | · | 30* | -5 | -13 | · | 47*
CC(=O)Nc1ccc(NC(=O)Cn2c(=O)n(-c3ccc(C)cc3)c(=O)c3oc4ccccc4c32)cc1 | · | 5 | 2 | -2 | · | 10
COc1ccc(C(=O)NN(C)c2nc(-c3ccccc3)nnc2C(F)(F)F)cc1 | 5 | -1 | 3 | 5 | 10 | 2
COCCn1c(=NC(=O)c2ccc(S(=O)(=O)N3CCCc4ccccc43)cc2)sc2cc(S(C)(=O)=O)ccc21 | -2 | 1 | 42* | 1 | 16 | 10
SMILES | NPY Y2 blocker | NPY-Y2 PAM-ag | MDM2 E3 inh | NPY Y1 blocker | Measles CPE | NPY1 pot ag
COC(=O)CNC(c1ccccc1)c1cc(Br)ccc1NC(=O)CNC(=O)OCc1ccccc1 (stereo unspecified) | 29* | -5 | -2 | 25* | 3 | 1
COC(C[C@@H]1O[C@@H]1[C@@H](O)COCc1ccccc1)OC | · | · | 0 | · | · | ·
COc1ccccc1CC(=O)Nc1ccc(-c2noc(COc3cccc(C)c3C)n2)cc1 | 22* | -23 | -16 | 33* | 2 | 10
CCCCCn1c(Sc2ncccn2)nc2c1c(=O)[nH]c(=O)n2C | 0 | 0 | -6 | -3 | 38* | 1
Cc1cc(C)nc(SCc2nnc(SCC(=O)Nc3nccs3)n2Cc2ccco2)n1 | 1 | 16 | -47 | 1 | 41* | 9
O=C(O)/C=C/S(=O)(=O)c1ccc2ccccc2c1 | · | -37 | -8 | · | · | 4
CC(C)(C)OC(=O)COc1cc(O)c2c(=O)cc(-c3ccccc3)oc2c1 | 16 | 1 | 0 | 0 | 17 | 9
CCCC(=O)Nc1nnc(SCC(=O)N2CCN(c3ccccc3)CC2)s1 | · | 7 | 5 | · | · | -4
COCCn1c(-c2cccc([N+](=O)[O-])c2)nc2c1c(=O)[nH]c(=O)n2Cc1ccccc1 | 2 | -13 | -1 | -1 | 27* | -5
CC(=O)C1=C(O)CCC1=NCCc1ccccc1 | 3 | 0 | · | 6 | 29* | 8
O=C(Nc1nc2ccccc2s1)C1CCN(S(=O)(=O)c2cc([N+](=O)[O-])ccc2Cl)CC1 | · | 82* | · | · | · | 80*
CC1CCCC(NC(=O)C2c3ccccc3C(=O)N2Cc2cccs2)C1C (stereo unspecified) | 25* | -23 | -9 | 35* | 10 | -18
COc1ccc(C(=O)NC2CCCCCC2)cc1S(=O)(=O)N1CCCC1 | · | 0 | 6 | 5 | · | 10
O=C1/C(=C/c2cccnc2)Oc2cc(OS(=O)(=O)c3ccc(F)cc3)ccc21 | -1 | 1 | -13 | 3 | 20 | -5
CC(C)Cn1c(SCC(=O)N2CCCCC2)nc2ccccc2c1=O | 24* | -12 | 1 | 22* | 14 | -18
Cn1cccc1/C=N/NC(=O)c1cccc(OC(F)(F)C(F)F)c1 | 1 | -10 | -7 | 7 | 7 | -27
COC(=O)CSc1nc2ccc(NC(=O)CSc3nnnn3Cc3ccccc3)cc2s1 | -2 | 105* | -16 | -11 | 18 | 109*
c1ccc(-c2ccccc2OCCOCCN2CCc3ccccc3C2)cc1 | · | -11 | -4 | 16 | · | -11
Cc1ccc(C(=O)NCc2ccco2)cc1Br | 4 | -3 | -6 | 0 | 23 | -17
O=C1C[C@@H](c2ccc(O)cc2)Oc2cc(O)cc(O)c21 | 1 | -5 | · | 1 | 31* | 1
CCC(=O)Nc1ccccc1C(=O)OC(c1ccccc1)c1ccccc1 | 24* | -4 | -12 | 27* | 9 | -24
CCOC(=O)CNNC(=O)Nc1ccc(Cl)c(Cl)c1 | -2 | -1 | -19 | 4 | 21* | 3
